Experimental data: article PMC3823501 (Cancer research, 2013)
Like-named read-outs stand apart in the source and are kept apart here.

Columns and labels:
[1] = tested on: KB-HURs cells; conditions: cited from earlier work
[2] = patients; cited from earlier work
[3] = target: T1, recombinant hRRM2/hRRM1 (Homo sapiens, UniProt P31350); test: [3H] CDP reduction assay, recombinant hRRM2/hRRM1; assay type: biochemical
T1 sequence (P31350 1-389): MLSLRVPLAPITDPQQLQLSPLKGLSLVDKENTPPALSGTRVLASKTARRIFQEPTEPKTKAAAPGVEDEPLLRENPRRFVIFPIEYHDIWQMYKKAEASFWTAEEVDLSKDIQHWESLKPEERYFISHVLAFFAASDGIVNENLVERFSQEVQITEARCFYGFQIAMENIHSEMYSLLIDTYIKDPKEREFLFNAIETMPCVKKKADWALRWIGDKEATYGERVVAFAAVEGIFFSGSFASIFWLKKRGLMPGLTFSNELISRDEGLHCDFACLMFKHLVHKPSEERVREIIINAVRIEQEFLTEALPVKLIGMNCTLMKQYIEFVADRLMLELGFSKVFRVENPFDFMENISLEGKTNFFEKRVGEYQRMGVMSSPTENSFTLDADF

[4] = target: T2, immobilized full-length hRRM2 (Homo sapiens, UniProt P31350); test: Surface plasmon resonance, immobilized full-length hRRM2; assay type: binding; conditions: 0.0 – 50.0 µM compound
T2 sequence (P31350 1-389): T1 sequence (P31350 1-389)
Summary of the method: (§1)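 Surface plasmon resonance on a Biacore […], with full-length or C-terminally truncated hRRM2 immobilised on CM4 sensor chips. Test compound was injected at 0.0–50.0 µM and binding was read from sensorgrams.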

[5] = target: T3, C-terminal truncated hRRM2 (Homo sapiens, UniProt P31350); test: Surface plasmon resonance, C-terminal truncated hRRM2; assay type: binding; conditions: 0.0 – 50.0 µM compound
T3 sequence (P31350 1-348 limits assumed): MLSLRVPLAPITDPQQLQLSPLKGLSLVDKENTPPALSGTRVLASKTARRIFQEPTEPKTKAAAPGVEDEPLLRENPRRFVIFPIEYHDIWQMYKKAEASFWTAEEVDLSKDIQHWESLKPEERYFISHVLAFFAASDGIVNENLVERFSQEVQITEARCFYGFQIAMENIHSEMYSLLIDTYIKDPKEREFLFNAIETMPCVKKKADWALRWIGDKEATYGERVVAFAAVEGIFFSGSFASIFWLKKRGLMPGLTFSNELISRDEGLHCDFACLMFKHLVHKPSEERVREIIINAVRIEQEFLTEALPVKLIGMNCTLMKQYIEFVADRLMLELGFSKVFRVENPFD
Summary of the method: as §1

[6] = target: T4, RRM1-RRM2 interaction (Homo sapiens, UniProt P31350); assay type: binding
T4 sequence (P31350 1-389): T1 sequence (P31350 1-389)
Summary of the method: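 Surface plasmon resonance on a Biacore […] with hRRM2 immobilised on a CM4 chip. hRRM1 (0–1 µM) binding was first confirmed and a KD derived. A fixed 0.5 µM hRRM1 was then co-injected with test compound at 0–50 µM, and sensorgrams were read.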

[7] = target: T5, endogenously expressed RNR in KB cells (Homo sapiens, UniProt P31350); test: RNR activity in cell lysates of KB cells; assay type: cell-based; conditions: 24 h incubation, 10 µM
T5 sequence (P31350 1-389): T1 sequence (P31350 1-389)

[8] = tested on: hRRM2 protein level in KB cells; test: Western blot of hRRM2 protein level, KB cells; assay type: cell-based, human; conditions: 20 µM
Summary of the method: (§2)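 KB and TOV-112D cells were treated with 20 µM test compound for a series of times. Lysates were western blotted for hRRM2, with β-actin as loading control.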

[9] = tested on: hRRM2 protein level in TOV-112D cells; test: Western blot of hRRM2 protein level, TOV-112D cells; assay type: cell-based, human; conditions: 20 µM
Summary of the method: as §2

[10] = tested on: KB cells; test: 72 h MTS viability assay, KB cells; assay type: cell-based, human
Summary of the method: (§3)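 72 h MTS viability test (CellTiter 96 AQueous) on 10 replicate wells per condition, following the kit instructions. IC50 is the concentration that lowers viability to 50% of the DMSO control. KB cells were grown in RPMI 1640 with 10% FBS and 1% penicillin-streptomycin at 37°C in humidified 5% CO2. KB-HURs and KB-Gem are KB-derived resistant clones.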

[11] = tested on: KB-HURs cells; test: 72 h viability assay, HU-resistant KB clone; assay type: cell-based, human
Summary of the method: as §3

[12] = tested on: KB-Gem cells; test: 72 h viability assay, gemcitabine-resistant KB clone; assay type: cell-based; conditions: Homo sapiens, read-out: IC50, toxicity assay
Summary of the method: as §3

[13] = tested on: NHDF cells; test: 72 h viability assay, normal dermal fibroblasts; assay type: cell-based; conditions: Homo sapiens, read-out: IC50, viability
[14] = tested on: KB cells; test: Real-time cell proliferation; assay type: cell-based, human; conditions: 20 µM COH29, 20 µM Gem or 1 mM HU
Summary of the method: (§4)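 Cell proliferation was followed by real-time electronic cell sensing (RT-CES, W200 16X) with 2,500 cells seeded per well. From 24 h after seeding, the cell index was recorded every half hour for 120 hours. Quadruplicate samples were used, and traces show the mean of 4 replicates.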

[15] = tested on: KBHURs cells; test: Real-time cell proliferation; assay type: cell-based, human; conditions: COH29 2–250 µM
Summary of the method: as §4

[16] = tested on: KB-Gem cells; test: Real-time cell proliferation; assay type: cell-based, human; conditions: COH29 2–250 µM
[17] = tested on: dNTP pools in MOLT-4 cells; test: dNTP pools in MOLT-4 cells; assay type: cell-based, human; conditions: 10 µM, by 24 h
Summary of the method: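 MOLT-4 cells were exposed to 10 µM test compound or left untreated (control). dATP, dCTP and dGTP levels were measured after 4, 8 and 24 h.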

[18] = tested on: KB cells; test: Cell cycle and apoptosis by flow cytometry, KB cells; assay type: cell-based, human
Summary of the method: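 After 48 h of treatment, KB cells were analysed on a FACScalibur flow cytometer. Propidium iodide staining gave cell-cycle distribution and Annexin V signal gave apoptosis.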

[19] = tested on: NCI broad panel of 60 human cancer cell lines; test: NCI 60 human cancer cell line panel, MTT cytotoxicity; assay type: cell-based; conditions: 10 µM
[20] = tested on: MOLT-4 tumor xenograft; test: MOLT-4 tumor xenograft in mice; assay type: in vivo, mouse; conditions: twice-daily oral dosing 50 mg/kg and 100 mg/kg, Day 12
Summary of the method: (§5)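 Female NSG (NOD/SCID/IL2Rgamma null) mice, 8–10 weeks old, received 5×10^6 MOLT-4 or TOV-112D cells subcutaneously in the right flank. Tumour volume was taken as 0.5×l×w2. Once tumours reached about 70 mm3, test compound in 30% solutol was given daily by gavage on a one- or two-dose schedule. Mice were sacrificed on day 28 after implantation; 4 animals/group, mean ± SD.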

[21] = tested on: TOV-112D tumor xenograft; test: TOV-112D tumor xenograft in mice; assay type: in vivo, mouse; conditions: 200, 300, or 400 mg/kg/day oral, 7 days
Summary of the method: as §5

[22] = Pharmacokinetics in mice, HPLC-MS/MS of plasma; assay type: in vivo, mouse
Summary of the method: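 Mice received 800 mg/kg test compound orally or intravenously. Plasma levels were measured by HPLC-tandem mass spectrometry (Agilent 1100 capillary LC with triple-quadrupole MS). Oral bioavailability was derived by comparison with the intravenous route.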

[23] = Tolerability in mice; assay type: in vivo; conditions: up to a daily dose of 500 mg/kg
[24] = target: T6, RNR in MOLT-4 tumor xenografts (Homo sapiens, UniProt P31350); test: RNR activity in extracts of MOLT-4 tumor xenografts; assay type: in vivo, mouse; conditions: mice treated for 12 days, 100 mg/kg
T6 sequence (P31350 1-389): T1 sequence (P31350 1-389)
Summary of the method: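 RNR activity was measured in extracts of subcutaneous MOLT-4 xenografts from NSG mice dosed orally for 12 days with vehicle (solutol-15) or 100 mg/kg test compound.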

[25] = tested on: dNTP pools in MOLT-4 tumor xenografts; test: Intratumoral dNTP pools of MOLT-4 tumor xenografts; assay type: in vivo, mouse; conditions: MOLT-4 xenografts, treated vs. control
[26] = Homo sapiens, KB, read-out: IC50, cell proliferation/viability
[27] = female, Balb/c nude, mouse, plasma, po, 800 mg/kg

In the case of `NC(=S)NN=Cc1ncccc1N` [3-AP, 3-aminopyridine-2-carboxaldehyde thiosemicarbazone], the “activity in KBHURs” value [1] is listed as “active” and the “toxicities reported from the phase I trial” value [2] is listed as “hypoxia, respiratory distress, and methemoglobulinemia”.
For `O=C(Nc1nc(-c2ccc(O)c(O)c2)c(-c2ccccc2)s1)c1ccc(O)c(O)c1` [COH29, N-(4–(3,4-dihydroxyphenyl)-5-phenylthiazol-2-yl)-3,4-dihydroxybenzamide], the IC50 [3] was 16 µM, the “interaction with immobilized full-length hRRM2 (sensorgram)” value [4] was “dose-dependent interaction” and the “binding after removal of 41 C-terminal amino acids from hRRM2” value [5] was “greatly decreased”. For the same compound, the “effect on RRM1-RRM2 binding” value ([6]; 0.5 µM RRM1, 0 – 50 µM compound) was “interfered with RRM1-RRM2 binding in a dose-dependent manner”, the “effect on RRM1-RRM2 interaction at low dose” value ([6]; 12.5 µM compound, 0.5 µM RRM1) was “enhanced RRM1-RRM2 interaction” and the “effect on RRM1-RRM2 complex at higher dose” value ([6]; > 25µM compound, 0.5 µM RRM1) was “disrupted the complex”. For the same compound, the “decrease of endogenously expressed RNR activity” value [7] was “approximately 50%”, the hRRM2 protein level [8] was “unaffected” and the hRRM2 protein level [9] was “unaffected”. It also gave an IC50 [10, 26] of 8 µM, an IC50 ([11]; Homo sapiens, read-out: IC50, toxicity assay) of 8 µM and an IC50 [12] of 8 µM. For the same compound, the IC50 [13] was 82 µM, the “real-time KB cell growth after addition at 24 h” value (“real-time KB cell growth” for short) [14] was “essentially halted” and the “real-time growth of KBHURs” value [15] was “remained sensitive”. The “real-time growth of KB-Gem” value [16] was “cytotoxic activity is strong and is unaffected by Gem resistance”, the “levels of dATP, dCTP and dGTP” value [17] was “all pools were greatly decreased” and the apoptosis [18] was “underwent apoptosis”. For the same compound, the cell cycle distribution ([18]; 48 h treatment) was “arrested at S-phase”, the “cytotoxicity in NCI 60 panel” value [19] was “Impressive inhibition of most of the cancer cell lines” and the “MOLT-4 tumor xenograft growth” value [20] was “dose-dependent inhibition”. For the same compound, the “TOV-112D tumor xenograft growth” value [21] was “dose-dependent inhibition”, the peak plasma concentration ([22]; PO 800 mg/kg in 30% solutol, female Balb/c nude mice) was 10 µM and the Tmax [22, 27] was 30 min. The concentration at 24 h [22, 27] was about 200 nM, the “tolerability, side effects” value [23] was “no appreciable side effects” and the “RNR activity in extracts of MOLT-4 tumor xenografts” value [24] was “dramatically lower”. For the same compound, the “intratumoral dNTP pools” value [25] was “decreased”.
With `Nc1ccn([C@@H]2O[C@H](CO)[C@@H](O)C2(F)F)c(=O)n1` [Gem, gemcitabine] the IC50 [10, 26] was 9 µM, the IC50 [12] was 1000 µM and the “real-time KB cell growth” value [14] was “cell growth continued”.
In the case of `NC(=O)NO` [HU, hydroxyurea], the IC50 ([10]; read-out: IC50, cell proliferation/viability, KB cells) is reported as 180 µM, the IC50 ([11]; read-out: IC50, toxicity assay, KB-HURs) is reported as 320 µM and the “real-time KB cell growth” value [14] is reported as “cell growth continued”.
